A short description of series [1]: Metabolic stability in rat hepatocyte […] assessed as intrinsic clearance measured per 10^6 cells. It is filed as ADME, cell-based. As to conditions: hepatocytes.
The nature of series [2]: AUC (0 to last) in CD-1 mouse at 20 mg/kg, po. It is filed as ADME, organism-based. As to conditions: in vivo.
The subject of series [3] is Plasmodium falciparum. Kind of series: Antimalarial activity against Plasmodium falciparum NF54 infected assessed as inhibition of male gamete formation incubated for 48 hrs by automated bright field microscopic analysis. As to conditions: NF54, 48 h. It is filed as functional, organism-based.
Series [4] relates to Plasmodium falciparum. Briefly: Antimalarial activity against Plasmodium falciparum NF54 infected assessed as inhibition of female gamete formation incubated for 48 hrs by automated bright field microscopic analysis. In kind it is functional, organism-based. As to conditions: NF54, 48 h.
The test system of series [5] is Plasmodium falciparum. Briefly: Antiplasmodial activity against asexual Plasmodium falciparum 3D7 infected in human […] cells assessed as reduction in parasite growth measured for 72 hrs by LDH assay. In kind it is functional, organism-based. As to conditions: 3D7, 72 h.
In series [6] the test system is Plasmodium falciparum. Kind of series: Antiplasmodial activity against Plasmodium flaciparum NF54 stage V gametocytes infected in Anopheles stephensi with parasite infected blood meal assessed as reduction in oocyst count at 500 nM measured 7 days post blood infection by light microscopic analysis relative to control. It is filed as functional. Details: scale not given: the % may be the effect or the level left. The note with it: time 7 day. The procedure, abridged: (§1)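 Stage V gametocytes of P. falciparum NF54 were treated with compound and fed to Anopheles stephensi in a standard membrane feeding assay. Midguts were dissected 7 days after the blood meal and oocysts counted. Results were given as average oocyst intensity ± SEM, with a t test against vehicle.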

Series [7] is described as follows: Aqueous solubility in PBS buffer at pH 7.4. It is filed as physicochemical.
For series [8], the system named is Plasmodium falciparum. Briefly: Antiplasmodial activity against Plasmodium flaciparum NF54 stage V gametocytes infected in Anopheles stephensi with parasite infected blood meal assessed as reduction in oocyst count at 100 nM measured 7 days post blood infection by light microscopic analysis relative to control. In kind it is functional. Details: scale not given: the % may be the effect or the level left. The note with it: time 7 day. A digest of the protocol: as §1

A short description of series [9]: Permeability across basolateral to apical side in human Caco-2 cells. In kind it is ADME, cell-based. In general terms: Caco-2 cells form a polarised layer with tight junctions and transporters.
Series [10] can be described thus: Half life in CD-1 mouse at 20 mg/kg, po. In kind it is ADME, organism-based. As to conditions: in vivo.
Series [11] is described as follows: Metabolic stability in human liver microsome assessed as intrinsic clearance. It is filed as ADME. The note with it: microsomes.
The subject of the next series is HepG2. Kind of series: Cytotoxicity against human HepG2 cells assessed as inhibition of cell growth incubated for 48 hrs by celltiterglo assay. As to conditions: hepg2, 48 h. It is filed as toxicity, cell-based.
Series [12] can be described thus: Metabolic stability in mouse liver microsome assessed as intrinsic clearance. It is filed as ADME. The note with it: microsomes. Background: Microsomes from liver hold many membrane-bound enzymes, among them those of drug oxidation.
A short description of series [13]: Tmax in CD-1 mouse at 20 mg/kg, po. In kind it is ADME, organism-based. As to conditions: in vivo.
Series [14] is described as follows: Permeability across apical to basolateral side in human Caco-2 cells. In kind it is ADME, cell-based.
A short description of series [15]: Lipophilicity, logD of compound at pH 7.4 by shake-flask method. As to conditions: buffer. It is filed as physicochemical.
Series [16] in a line: Cmax in CD-1 mouse at 20 mg/kg, po. As to conditions: in vivo. In kind it is ADME, organism-based.
Series [17] can be described thus: Clearance in CD-1 mouse at 20 mg/kg, po. In kind it is ADME, organism-based. The note with it: in vivo.
In series [18] the test system is Plasmodium berghei. Kind of series: Antimalarial activity against Plasmodium berghei ANKA infected in female BALB/c mouse assessed as parasitemia at 50 mg/kg, po measured for 2 to 72 hrs post infection by Giemsa staining based light microscopy. As to conditions: time 2-72 hrs. It is filed as functional.
In series [19] the test system is Plasmodium berghei. Kind of series: Antimalarial activity against Plasmodium berghei ANKA infected in female BALB/c mouse assessed as reduction in parasitemia at 50 mg/kg, po measured for 2 to 72 hrs post infection by Giemsa staining based light microscopy. It is filed as functional. Details: scale not given: the % may be the effect or the level left. As to conditions: time 2-72 hrs.

In series [20] the test system is Plasmodium berghei. Briefly: Antimalarial activity against Plasmodium berghei ANKA infected in female BALB/c mouse assessed as parasitemia at 30 mg/kg, po measured for 2 to 72 hrs post infection by Giemsa staining based light microscopy. In kind it is functional. As to conditions: time 2-72 hrs.
The subject of series [21] is Plasmodium berghei. Kind of series: Antimalarial activity against Plasmodium berghei ANKA infected in female BALB/c mouse assessed as reduction in parasitemia at 30 mg/kg, po measured for 2 to 72 hrs post infection by Giemsa staining based light microscopy. In kind it is functional. The note with it: time 2-72 hrs. More on the design: scale not given: the % may be the effect or the level left.

The source of these data is ChEMBL document CHEMBL6115053, “Optimization and Characterization of N-Acetamide Indoles as Antimalarials That Target PfATP4” (J Med Chem, 2025).

Where only a bound is given, the exact number is not on record here.

A word on the AUC(0-t): it is exposure summed from dosing to a finite time, without extrapolation to infinity. For orientation: EC50 means the concentration that produces a half-maximal response. For orientation: solubility (kinetic) means solubility judged after dilution from a stock solution rather than from solid. The term half-life denotes how long it takes for the measured level to halve. As usually defined, the CC50 is the concentration that lowers cell viability or growth by half. As a reminder, the Tmax is the time at which the peak concentration occurs. A word on the logD: it is the decadic logarithm of the distribution of all forms, ionised or not, between an organic phase and buffer at a given pH. Usually Cmax stands for the maximum level reached in the sampled fluid or tissue. For orientation: CL/F means clearance divided by bioavailability, as obtained after extravascular dosing.

`COc1cc(NC(=O)Cn2cc(Cl)c3cc(F)c(-c4cnn(C)c4)cc32)cc(OC)c1OC`: the “intrinsic clearance (CLint)” value is 2.6 uL/min/10^6 cells in series [1], below 3.5 µL/min/mg in series [11] and 6.8 µL/min/mg in [12]. Also, in series [2], the AUC(0-t) was 8190 ng·h/mL. Further, the EC50 in the series with Plasmodium falciparum [3] was found to be 210 nM; with Plasmodium falciparum [4], 250 nM; with Plasmodium falciparum [5], 13 nM. Also, the Activity in the series with Plasmodium falciparum [6] was 83%; in the series on Plasmodium falciparum [8] it was 59%; with Plasmodium berghei [18], 15.3%; in the series with Plasmodium berghei [19] it was 55%. This compound had a kinetic solubility in [7] below 2.5 µM. Also, the permeability in [9] is on record as 1.5 10^-6 cm/s; in [14] it was 0.8 10^-6 cm/s. The half-life in series [10] was 2.16 h. In addition, the cytotoxic concentration (CC50) in the series with HepG2 is above 40000 nM. Besides, the Tmax in series [13] is 5.33 h. The same compound gave a logD in series [15] of 4.8. Besides, the peak level in series [16] (Cmax) was 700 ng/mL. In addition, the CL/F in series [17] was determined as 42 mL/min/kg.
Regarding `C[C@@H]1CC[C@H]2[C@@H](C)C(=O)O[C@@H]3O[C@@]4(C)CC[C@@H]1[C@]32OO4` [ARTEMISININ], the Activity worked out at 2.6% in the series with Plasmodium berghei [20] and 92.4% in the series with Plasmodium berghei [21].
